One assay has as its system Plasmodium falciparum. Kind of assay: In vitro antiparasitic activity against Plasmodium falciparum. Type of assay: functional, organism-based.
A further assay deals with Trypanosoma brucei. In words: In vitro antiparasitic activity was determined against Trypanosoma brucei. In kind it is functional, organism-based.
The test system of another assay is Leishmania donovani. Kind of assay: In vitro antiparasitic activity was determined against Leishmania donovani. In kind it is functional, organism-based. Summed up: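 Mouse peritoneal macrophages in RPMI 1640 with 10% heat-inactivated FBS, infected after 24 h with L. donovani amastigotes (3:1 amastigotes to macrophages); free amastigotes removed at 4 h. Next day, drug dilutions added; 96 h at 37 °C, 5% CO2. Slides methanol-fixed and Giemsa-stained; infected vs noninfected macrophages counted microscopically as % of control; IC50 by linear regression.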

The test system of a further assay is Trypanosoma cruzi. In words: In vitro antiparasitic activity was determined against Trypanosoma cruzi. Type of assay: functional, organism-based. The method in brief:
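L-6 rat myoblasts (2000 cells/well, RPMI 1640, 10% FBS, 2 mM L-glutamine) infected after 24 h with 5000 T. cruzi Tulahuen C2C4 LacZ trypomastigotes plus serial drug dilutions; 4 days at 37 °C, 5% CO2. MIC read microscopically; for IC50, CPRG/Nonidet added, colour read at 540 nm after 2–4 h, IC50 from sigmoidal curve.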

Assay [1] concerns L6. Kind of assay: In vitro cytotoxic activity was determined against L6 cells. In kind it is functional, cell-based, Rattus norvegicus.
The test system of assay [2] is L6. In words: In vitro cytotoxic activity against L6 cells. Type of assay: functional, cell-based. As to conditions: Rattus norvegicus; call rule not given here.
For assay [3], the target named is 6-phosphogluconate dehydrogenase (Trypanosoma brucei) (UniProt P31072). In words: Inhibition constant against 6-phosphogluconate dehydrogenase of Trypanosoma brucei expressed in Escherichia coli; NI denotes no inhibition.
The target of assay [4] is 6-phosphogluconate dehydrogenase (Ovis aries) (UniProt P00349). In words: Inhibition constant against 6-phosphogluconate dehydrogenase of sheep liver; NI denotes no inhibition.
Chain of 6-phosphogluconate dehydrogenase (Ovis aries) (P00349 whole entry, looked up): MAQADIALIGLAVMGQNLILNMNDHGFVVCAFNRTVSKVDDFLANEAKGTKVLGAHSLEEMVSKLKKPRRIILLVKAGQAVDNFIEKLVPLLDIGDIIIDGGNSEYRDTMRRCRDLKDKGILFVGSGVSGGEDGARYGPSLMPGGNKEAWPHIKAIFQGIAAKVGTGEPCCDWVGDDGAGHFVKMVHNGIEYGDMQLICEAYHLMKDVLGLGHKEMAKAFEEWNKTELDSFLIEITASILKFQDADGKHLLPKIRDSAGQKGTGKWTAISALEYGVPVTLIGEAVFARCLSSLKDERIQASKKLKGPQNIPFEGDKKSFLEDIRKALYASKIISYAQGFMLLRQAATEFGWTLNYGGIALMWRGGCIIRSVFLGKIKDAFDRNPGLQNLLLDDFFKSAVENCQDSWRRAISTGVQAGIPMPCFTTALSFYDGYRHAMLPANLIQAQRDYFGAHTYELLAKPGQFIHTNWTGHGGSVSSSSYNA

Chain of 6-phosphogluconate dehydrogenase (Trypanosoma brucei) (P31072 whole entry, looked up): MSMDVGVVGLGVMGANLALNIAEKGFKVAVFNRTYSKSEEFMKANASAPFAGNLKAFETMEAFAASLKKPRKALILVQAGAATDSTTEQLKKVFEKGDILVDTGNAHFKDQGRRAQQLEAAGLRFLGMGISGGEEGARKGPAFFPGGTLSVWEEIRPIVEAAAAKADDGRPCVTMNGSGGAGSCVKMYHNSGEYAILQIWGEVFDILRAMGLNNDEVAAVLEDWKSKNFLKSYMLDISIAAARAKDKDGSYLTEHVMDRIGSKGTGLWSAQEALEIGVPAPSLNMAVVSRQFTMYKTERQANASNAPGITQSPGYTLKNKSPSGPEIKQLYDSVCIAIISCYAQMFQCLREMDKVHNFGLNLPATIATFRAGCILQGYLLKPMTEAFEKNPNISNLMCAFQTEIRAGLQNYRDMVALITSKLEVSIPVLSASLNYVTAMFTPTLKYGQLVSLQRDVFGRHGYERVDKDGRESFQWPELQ

For orientation: IC50 means the concentration that gives 50% inhibition. A higher IC50 goes with a need for much substance. For `CC(=O)O[C@H](COP(=O)(OCc1ccccc1)OCc1ccccc1)[C@@H](OC(C)=O)C(=O)N(OCc1ccccc1)C(C)=O`, the IC50 in the assay with Plasmodium falciparum was over 80 µM; with Trypanosoma brucei it was 49 µM; with Leishmania donovani, over 48 µM; in the assay on Trypanosoma cruzi, over 143 µM.
As to `O=C1OC[C@@H](OC2CCCO2)[C@H]1OC1CCCO1` (stereo partly drawn), the concentration for half-maximal inhibition (IC50) with Plasmodium falciparum was 78 µM; in the assay with Trypanosoma brucei it was 113 µM; in the assay on Leishmania donovani it was over 105 µM; in the assay on Trypanosoma cruzi, over 315 µM.
Regarding `O=C1OC[C@@H](O)[C@H]1O`, in the assay on L6 [1], the IC50 entry is reported as “Not Active”.
In the case of `CC1(C)OC[C@H](CSCC(=O)OCc2ccccc2)O1`, the half-inhibitory concentration (IC50) with Plasmodium falciparum is over 169 µM; in the assay with Trypanosoma brucei, over 304 µM; with Leishmania donovani it was over 101 µM; in the assay on Trypanosoma cruzi it was 215 µM.
Consider `O=C(NO)[C@H](OC1CCCO1)[C@@H](CCO)OC1CCCO1` (stereo partly drawn), for which the IC50 is about 157 µM with Plasmodium falciparum, 61 µM in the assay with Trypanosoma brucei, over 94 µM in the assay with Leishmania donovani and over 282 µM in the assay with Trypanosoma cruzi.
`CC(=O)O[C@H](COP(=O)(O)O)[C@@H](OC(C)=O)C(=O)NO`: the half-inhibitory concentration (IC50) is over 159 µM with Plasmodium falciparum, 229 µM in the assay with Trypanosoma brucei, over 285 µM in the assay on L6 [2] and over 285 µM in the assay with Trypanosoma cruzi.
Turning to `O=C(NOCc1ccccc1)[C@H](O)[C@H](O)COP(=O)(OCc1ccccc1)OCc1ccccc1`, the half-inhibitory concentration (IC50) in the assay on Plasmodium falciparum was over 100 µM; in the assay on Trypanosoma brucei it was 130 µM; in the assay on Leishmania donovani, 33 µM; in the assay on Trypanosoma cruzi, over 179 µM.
Turning to `O=C(C[S+]([O-])C[C@H](O)COP(=O)(OCc1ccccc1)OCc1ccccc1)OCc1ccccc1` (stereo partly drawn), the IC50 in the assay with Plasmodium falciparum was over 94 µM; with Trypanosoma brucei, 82 µM; in the assay on Leishmania donovani, over 56 µM; in the assay on Trypanosoma cruzi it was over 169 µM. The Ki result in assay [3] and in assay [4] was “Not Active” in each case.
With `CC1(C)O[C@H](COP(=O)(O)O)[C@H](C(N)=O)O1`, the half-inhibitory concentration (IC50) with Plasmodium falciparum was over 196 µM; in the assay with Trypanosoma brucei, 212 µM; in the assay with L6 [2], over 220 µM; in the assay on Trypanosoma cruzi, 131 µM.
For `O=C(NO)[C@H](O)[C@H](O)COP(=O)(O)O`, the IC50 is over 216 µM in the assay with Plasmodium falciparum; over 389 µM in the assay with Trypanosoma brucei; over 130 µM in the assay on Leishmania donovani; 269 µM in the assay with L6 [2]; over 389 µM in the assay on Trypanosoma cruzi.
In the case of `CC(=O)O[C@H](COP(=O)(OCc1ccccc1)OCc1ccccc1)[C@@H](OC(C)=O)C(=O)NOCc1ccccc1`, the IC50 is over 85 µM in the assay on Plasmodium falciparum, 60 µM with Trypanosoma brucei, over 17 µM in the assay with Leishmania donovani and over 154 µM in the assay on Trypanosoma cruzi. Moreover, the Ki result in assay [3] and in assay [4] was “Not Active” in each case.
Consider `O=C(C[S+]([O-])C[C@@H](COP(=O)(OCc1ccccc1)OCc1ccccc1)OC1CCCO1)OCc1ccccc1` (stereo partly drawn), for which the IC50 in the assay on Plasmodium falciparum came to 7 µM; in the assay with Trypanosoma brucei, 73 µM; in the assay on L6 [2], 91 µM; in the assay on Trypanosoma cruzi it was 82 µM. Further, the Ki entry in assay [3] and in assay [4] was “Not Active” each time.
Take `CC(=O)O[C@H](COP(=O)(O)O)C[S+]([O-])CC(=O)O` (stereo partly drawn): the IC50 in the assay with Plasmodium falciparum is over 164 µM; in the assay on Trypanosoma brucei, 113 µM; in the assay on L6 [1], “Not Active”; in the assay on Leishmania donovani, over 99 µM; in the assay on Trypanosoma cruzi it was over 296 µM.
As to `O=C(O)C[S+]([O-])C[C@H](O)COP(=O)(O)O` (stereo partly drawn), the IC50 is over 191 µM with Plasmodium falciparum, 244 µM with Trypanosoma brucei, 343 µM with L6 [2] and over 343 µM with Trypanosoma cruzi.
With `O=C(NO)[C@H](O)[C@H](O)CO`, the IC50 is 18 µM in the assay on Plasmodium falciparum, 116 µM in the assay with Trypanosoma brucei, over 199 µM with Leishmania donovani and 290 µM in the assay on Trypanosoma cruzi.
Take `CC1(C)O[C@H](COP(=O)(OCc2ccccc2)OCc2ccccc2)[C@H](C(=O)NOCc2ccccc2)O1`: the IC50 is over 92 µM in the assay with Plasmodium falciparum, 126 µM in the assay with Trypanosoma brucei, over 55 µM in the assay with Leishmania donovani and over 166 µM with Trypanosoma cruzi.
For `CC1(C)O[C@H](CO)[C@H](C(=O)NOCc2ccccc2)O1`, the 50% inhibitory concentration (IC50) was 53 µM in the assay with Plasmodium falciparum; 3.5 µM in the assay with Trypanosoma brucei; 30 µM with Leishmania donovani; 37 µM in the assay on L6 [2]; over 32 µM in the assay with Trypanosoma cruzi.
Consider `CC(=O)O[C@H](COP(=O)(OCc1ccccc1)OCc1ccccc1)CSCC(=O)OCc1ccccc1`, for which the IC50 was 62 µM in the assay on Plasmodium falciparum, 137 µM in the assay on Trypanosoma brucei, 28 µM in the assay on Leishmania donovani and over 161 µM in the assay on Trypanosoma cruzi.
Turning to `NC(=O)[C@H](O)[C@H](O)COP(=O)(O)O`, the IC50 in the assay on Plasmodium falciparum was over 232 µM; in the assay with Trypanosoma brucei, 277 µM; in the assay on Leishmania donovani, over 139 µM; in the assay on L6 [2] it was over 418 µM; with Trypanosoma cruzi it was over 418 µM.
In the case of `CC1(C)O[C@H](COP(=O)(O)O)[C@H](C(=O)NO)O1`, the concentration for half-maximal inhibition (IC50) in the assay with Plasmodium falciparum was over 184 µM; with Trypanosoma brucei, over 332 µM; with Leishmania donovani, over 111 µM; with L6 [2] it was over 332 µM; with Trypanosoma cruzi it was over 332 µM.
Regarding `O=C(CSC[C@H](O)CO)OCc1ccccc1`, the half-maximal inhibitory concentration (IC50) with Plasmodium falciparum was over 195 µM; in the assay with Trypanosoma brucei it was 75 µM; with Leishmania donovani it was over 117 µM; in the assay with Trypanosoma cruzi, 212 µM.
For the molecule `CC(=O)O[C@H](COP(=O)(OCc1ccccc1)OCc1ccccc1)C[S+]([O-])CC(=O)OCc1ccccc1` (stereo partly drawn), the IC50 in the assay with Plasmodium falciparum is 18 µM; in the assay with Trypanosoma brucei, 36 µM; in the assay with Leishmania donovani it was 27 µM; in the assay with L6 [2] it was 60 µM; with Trypanosoma cruzi, over 157 µM. The Ki entry in assay [3] and in assay [4] was “Not Active” in each case.
In the case of `CC1(C)O[C@@H]2COC(=O)[C@@H]2O1`, the half-maximal inhibitory concentration (IC50) is over 316 µM in the assay with Plasmodium falciparum; 262 µM in the assay with Trypanosoma brucei; “Not Active” with L6 [1]; over 190 µM in the assay on Leishmania donovani; over 569 µM in the assay on Trypanosoma cruzi.
`O=C(CSC[C@H](O)COP(=O)(OCc1ccccc1)OCc1ccccc1)OCc1ccccc1`: the IC50 in the assay on Plasmodium falciparum came to 65 µM; with Trypanosoma brucei it was 47 µM; with Leishmania donovani it was 23 µM; with Trypanosoma cruzi, 124 µM.

Source of the values: ChEMBL document CHEMBL1148341, “Selective inhibition of Trypanosoma brucei 6-phosphogluconate dehydrogenase by high-energy intermediate and transition-state analogues” (J Med Chem, 2004).
